High-throughput results as filed in PubChem.
In the library only some 2% were active in any assay of this set; here they are far more common.
CHRM1 agonist = activates human CHRM1 receptor; activation, % at 3 µM; P11229; CHO-K1 hM1, Fluo-8 calcium fluorescence, agonist mode; 0% DMSO, 100% acetylcholine EC100; 360,000 compounds, 0.33% hits; AID 588814;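 active = activation above the run's mean compound activation plus 3 SD, cut at about 16% in these data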;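 also: peak over basal fluorescence ratio within a 140 s kinetic read after compound addition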
CHRM5 antagonist = antagonists of human muscarinic M5 receptor (CHRM5); P08912; CHO-hM5 cells, Fluo-8 calcium fluorescence, ACh EC80; inhibition, % at 3 µM; 360,000 compounds, 0.59% hits;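 active = inhibition above a per-plate cutoff, the mean of that plate's test compounds plus 3 SD, cut at about 27% in these data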;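 also: 0% = acetylcholine EC80 with DMSO and 100% = DMSO without agonist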
Target sequence (P08912 whole entry, looked up): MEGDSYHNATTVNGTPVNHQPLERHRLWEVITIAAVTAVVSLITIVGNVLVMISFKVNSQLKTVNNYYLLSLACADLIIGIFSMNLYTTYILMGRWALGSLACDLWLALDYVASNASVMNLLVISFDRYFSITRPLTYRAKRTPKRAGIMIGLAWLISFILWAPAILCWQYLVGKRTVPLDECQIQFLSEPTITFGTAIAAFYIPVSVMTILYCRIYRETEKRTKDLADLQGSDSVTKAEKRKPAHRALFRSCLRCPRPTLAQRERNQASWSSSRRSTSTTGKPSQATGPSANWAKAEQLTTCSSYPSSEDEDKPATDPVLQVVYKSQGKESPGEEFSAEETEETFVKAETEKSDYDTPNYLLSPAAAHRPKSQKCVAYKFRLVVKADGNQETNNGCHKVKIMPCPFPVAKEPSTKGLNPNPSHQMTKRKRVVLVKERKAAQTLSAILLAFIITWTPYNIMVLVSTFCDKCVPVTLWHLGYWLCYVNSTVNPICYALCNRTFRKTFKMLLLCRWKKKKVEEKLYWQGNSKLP
M5 ag = CHRM5 agonism in calcium assay; 360,000 compounds, 0.19% hits; activation, % at 3 µM; CHO-K1 hM5 cells, Fluo-8 calcium fluorescence; 0% DMSO wells, 100% maximal acetylcholine response;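 active = activation above the run's mean over test compounds plus 3 SD, cut at about 23% in these data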;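 also: signal is peak over basal fluorescence ratio across the kinetic read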
M1 PAM = positive allosteric modulators of human M1 muscarinic receptor; P11229; CHO-K1 hM1, Fluo-8 calcium fluorescence, ACh EC20; 0% = ACh EC20, 100% = maximal ACh; activation, % at 3 µM; 360,000 compounds, 0.088% hits; in the data active = activation above about 19%, passing the limit was not always enough
M1 antag = human CHRM1 antagonism. CHO-K1 hM1, Fluo-8 calcium fluorescence, ACh EC80 antagonist. AID 588852. 360,000 compounds, 1.3% hits. inhibition, % at 3 µM;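 active = percent inhibition above its own plate's cutoff, namely the mean of that plate's compound wells plus 3 SD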;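 also: peak over basal fluorescence ratio during 140 s after agonist addition; 0% = ACh EC80 plus DMSO and 100% = DMSO alone without agonist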
CHRM5 PAM = potentiates acetylcholine response at human M5 receptor; activation, % at 3 µM; CHO-K1 hM5, Fluo-8 calcium, ACh EC20 PAM; 0% = ACh EC20, 100% = ACh EC100; P08912; AID 624038; 360,000 compounds, 0.3% hits;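 active = activation above the run cutoff, the mean activation of all test compounds plus 3 SD, cut at about 18% in these data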
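Probe or stimulus: acetylcholine, EC20 level; Assay system: human M5 receptor in CHO-K1 cells; Schedule: compound preincubation 140 s before EC20 acetylcholine addition; Technique: intracellular calcium via Fluo-8 fluorescence; Dosing: single-point, 3 µM nominal; Read-out basis: percent activation from peak-over-basal fluorescence ratio, scaled EC20-to-EC100 acetylcholine; Repeats: one well per compound, no replicates.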
Numbers without * were called inactive.

What do the screens show for `COc1ccc(-n2c(-c3cccc(OC)c3)nc(=S)c3c2CCCC3)cc1`?
CHRM1 agonist: -15; CHRM5 antagonist: 12; M5 ag: -5; M1 PAM: -35; M1 antag: 60*; CHRM5 PAM: -19

What do the screens show for `CC1CCCN(S(=O)(=O)c2cc(C(=O)NCCc3ccc(S(N)(=O)=O)cc3)ccc2Cl)C1` (centres undefined)?
CHRM1 agonist: -1; CHRM5 antagonist: 10; M5 ag: 0; M1 PAM: 1; M1 antag: 4; CHRM5 PAM: -17

What do the screens show for `Cc1csc(-c2nc3ccccc3n2C(C)c2nc3ccccc3[nH]2)c1` (centres undefined)?
CHRM5 antagonist: -10; M5 ag: 9; CHRM5 PAM: 4

What do the screens show for `CCc1ccccc1CC1CN(Cc2ccccc2)Cc2ccccc2N1c1ccc(OC)cc1` (centres undefined)?
CHRM5 antagonist: 4; M5 ag: 0; CHRM5 PAM: -2

What do the screens show for `O=C(NC1CCCCC1)N1CCN(c2ccc([N+](=O)[O-])cc2)CC1`?
CHRM1 agonist: 0; CHRM5 antagonist: 8; M5 ag: 1; M1 PAM: -15; M1 antag: 27*; CHRM5 PAM: -10

What do the screens show for `Cc1ccccc1Oc1ccc2c(c1)[C@@H]1C[C@H](N(C)C(=O)c3ccco3)[C@H]([C@H](C)O)C(=O)N1CC2`?
CHRM1 agonist: -4; CHRM5 antagonist: -2; M5 ag: 3; M1 PAM: -2; M1 antag: 0; CHRM5 PAM: 3

What do the screens show for `Cc1cc(C)nc(NS(=O)(=O)c2ccc(NC(=O)C3(c4ccc([N+](=O)[O-])cc4)CCCC3)cc2)n1`?
CHRM1 agonist: 24*; CHRM5 antagonist: 3; M5 ag: 19; M1 PAM: 8; M1 antag: 15; CHRM5 PAM: 5

Results for CC(C)Nc1nc(Nc2ccc(F)cc2)c2sccc2n1 ?
CHRM1 agonist: -3; CHRM5 antagonist: 12; M5 ag: 1; M1 PAM: 0; M1 antag: -3; CHRM5 PAM: -6

Results for C(=C\c1ccccc1)/CN1CCN(Cc2nc(Cc3ccccc3)no2)CC1 ?
CHRM1 agonist: -12; CHRM5 antagonist: 5; M5 ag: -10; M1 PAM: -31; M1 antag: 43*; CHRM5 PAM: -17

Results for CN(C)c1ccc(NC(=S)Nc2ccc3c(c2)c(=O)n(C)n3-c2ccc(C(C)(C)C)cc2)cc1 ?
CHRM1 agonist: -7; CHRM5 antagonist: 7; M5 ag: 0; M1 PAM: 2; M1 antag: -10; CHRM5 PAM: -2

Results for Cn1c(=O)c2c(nc(SCCN3CCCCC3)n2Cc2ccc(Cl)cc2)n(C)c1=O ?
CHRM1 agonist: -7; CHRM5 antagonist: 20; M5 ag: -13; M1 PAM: -26; M1 antag: 33*; CHRM5 PAM: -3

How did COc1ccc(Nc2nnc(Cc3ccncc3)c3ccccc23)c(OC)c1 do in these assays?
CHRM1 agonist: 51*; CHRM5 antagonist: 8; M5 ag: -5; M1 PAM: 3; M1 antag: 4; CHRM5 PAM: -3

How did CCOC(=O)C1(CC2CC2)CCN(Cc2ccc(C(=O)OC)cc2)CC1 do in these assays?
CHRM1 agonist: -5; CHRM5 antagonist: 24; M5 ag: -19; M1 PAM: -24; M1 antag: 60*; CHRM5 PAM: -19

Results for Nc1ccc(-c2c3ccc(=O)cc-3oc3cc(O)ccc23)c(C(=O)O)c1 ?
CHRM1 agonist: 117*; CHRM5 antagonist: 42*; M5 ag: 270*; M1 PAM: -15; M1 antag: 29; CHRM5 PAM: -44

What do the screens show for `CCCNC(=O)c1cc(C2CCCCN2C(=O)c2ccc(OC)cc2)on1` (centres undefined)?
CHRM1 agonist: -6; CHRM5 antagonist: 19; M5 ag: -1; M1 PAM: -1; M1 antag: -1; CHRM5 PAM: -1

Results for CCN(CC)CCNC(=O)c1ccc(NC(=O)c2cc(S(=O)(=O)N3CCCCC3)ccc2C)cc1 ?
CHRM1 agonist: -8; CHRM5 antagonist: 36*; M5 ag: -10; M1 PAM: -26; M1 antag: 94*; CHRM5 PAM: -38

How did CCOC(=O)C1CCCN(C2CC(=O)N(c3ccc(N4C(=O)CC(N5CCCC(C(=O)OCC)C5)C4=O)cc3)C2=O)C1 (centres undefined) do in these assays?
CHRM1 agonist: 39*; CHRM5 antagonist: 7; M5 ag: 9; M1 PAM: -21; M1 antag: 9; CHRM5 PAM: -8

Results for CCN(CC)C(=O)C1=C(C)N(CCCN2CCCC2=O)C(=O)C(CC(=O)NCCN2CCOCC2)C1 (centres undefined) ?
CHRM1 agonist: -3; CHRM5 antagonist: -2; M5 ag: 2; M1 PAM: 0; M1 antag: 2; CHRM5 PAM: -3

Results for CCCCn1c(N)c(N(CC(C)C)C(=O)CC(NC(=O)c2ccccc2Cl)c2ccccc2)c(=O)[nH]c1=O (centres undefined) ?
CHRM1 agonist: -3; CHRM5 antagonist: -5; M5 ag: -1; M1 PAM: 8; M1 antag: -18; CHRM5 PAM: 8

What do the screens show for `CCc1ccccc1NC(=O)CN1CCN(C(=O)CN2C(=O)NC3(CCCCC3C)C2=O)CC1` (centres undefined)?
CHRM1 agonist: -2; CHRM5 antagonist: 4; M5 ag: 0; M1 PAM: -1; M1 antag: 1; CHRM5 PAM: -3

How did O=C(Nc1cccc2c(=O)[nH][nH]c(=O)c12)c1ccc([N+](=O)[O-])cc1 do in these assays?
CHRM1 agonist: -2; CHRM5 antagonist: -1; M5 ag: 2; M1 PAM: 0; M1 antag: 0; CHRM5 PAM: -2

Results for COc1ccccc1C1c2[nH]c3ccccc3c2CCN1Cc1cnc(C)s1 (centres undefined) ?
CHRM1 agonist: -15; CHRM5 antagonist: 3; M5 ag: -10; M1 PAM: -5; M1 antag: -1; CHRM5 PAM: 2

What do the screens show for `O=C(/C=C/c1ccccc1)NC(NC(=S)Nc1cc(Cl)ccc1Cl)C(Cl)(Cl)Cl` (centres undefined)?
CHRM1 agonist: 1; CHRM5 antagonist: 51*; M5 ag: 2; M1 PAM: -1; M1 antag: 0; CHRM5 PAM: -16

Results for CCCCCc1nc2c(=O)[nH]c3ccccc3c2o1 ?
CHRM1 agonist: -2; CHRM5 antagonist: 8; M5 ag: -8; M1 PAM: 1; M1 antag: 11; CHRM5 PAM: -8

How did CCN(CC)CCNC(=O)Cn1nc(-c2ccccc2)c2ccccc2c1=O do in these assays?
CHRM1 agonist: -6; CHRM5 antagonist: 8; M5 ag: -10; M1 PAM: -5; M1 antag: 9; CHRM5 PAM: -4

How did CN(C)c1ccc(-c2ccnc3c2CC(C)(C(=O)NCC2CCOCC2)O3)cc1 (centres undefined) do in these assays?
CHRM1 agonist: -6; CHRM5 antagonist: 3; M5 ag: -1; M1 PAM: 4; M1 antag: -1; CHRM5 PAM: 1
